From ChEMBL document CHEMBL2169852, “Naphthomycins L-N, ansamycin antibiotics from Streptomyces sp. CS” (J Nat Prod, 2012)
Converted amounts (≈) assume the structure as drawn. The source made the active and inactive calls. No cut-off for these calls is given here.

How the values were obtained:
HL-60 [1] = assay: Growth inhibition of human HL60 cells at 40 uM by MTT assay; assay type: functional, cell-based
SMMC-7721 [2] = assay: Growth inhibition of human SMMC7721 cells at 40 uM by MTT assay; assay type: functional, cell-based
A549 [3] = assay: Growth inhibition of human A549 cells at 40 uM by MTT assay; assay type: functional, cell-based
Pyricularia oryzae [4] = assay: Antifungal activity against Pyricularia oryzae incubated for 48 hrs by microdilution method; assay type: functional
Method in brief: (§1)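 Fungus pre-grown on PDA at 22 °C for 7–10 days. Modified standardized broth microdilution with compounds at 50–800 μg/mL (final) in fungal suspension, final DMSO ≤3%. DMSO-only and compound-free fungal wells served as controls. Incubated at 22 °C for 48 h. MIC is the lowest concentration with no visible growth. Run in triplicate.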

MCF7 [5] = assay: Growth inhibition of human MCF7 cells at 40 uM by MTT assay; assay type: functional, cell-based
Fusarium verticillioides [6] = assay: Antifungal activity against Fusarium moniliforme incubated for 48 hrs by microdilution method; assay type: functional
Method in brief: (§2)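 Modified standardized broth microdilution. Phytopathogenic fungi pre-grown on PDA at 22 °C for 7–10 days. Test compounds added at 50–800 μg/mL to wells with fungal suspension, 0.2 mL final volume, DMSO ≤3% final. DMSO served as negative control and fungus without compound as positive control. Incubation 22 °C, 48 h. MIC taken as lowest concentration with no visible growth. Run in triplicate.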

Fusarium oxysporum [7] = assay: Antifungal activity against Fusarium oxysporum incubated for 48 hrs by microdilution method; assay type: functional; method in brief: as §2
[8] = Antifungal activity against Gaeumannomyces graminis incubated for 48 hrs by microdilution method; assay type: functional; method in brief: as §2
SW480 [9] = assay: Growth inhibition of human SW480 cells at 40 uM by MTT assay; assay type: functional, cell-based
[10] = Antifungal activity against Verticillium cinnabarinum incubated for 48 hrs by microdilution method; assay type: functional; method in brief: as §2
HL-60 [11] = assay: Growth inhibition of human HL60 cells by MTT assay; assay type: functional, cell-based
A549 [12] = assay: Growth inhibition of human A549 cells by MTT assay; assay type: functional, cell-based
SW480 [13] = assay: Growth inhibition of human SW480 cells by MTT assay; assay type: functional, cell-based
SMMC-7721 [14] = assay: Growth inhibition of human SMMC7721 cells by MTT assay; assay type: functional, cell-based
MCF7 [15] = assay: Growth inhibition of human MCF7 cells by MTT assay; assay type: functional, cell-based
[16] = Antifungal activity against Gaeumannomyces graminis at 800 ug/ml incubated for 48 hrs by microdilution method; assay type: functional; method in brief: as §2
Pyricularia oryzae [17] = assay: Antifungal activity against Pyricularia oryzae at 800 ug/ml incubated for 48 hrs by microdilution method; assay type: functional, organism-based; method in brief: as §1
Fusarium oxysporum [18] = assay: Antifungal activity against Fusarium oxysporum at 800 ug/ml incubated for 48 hrs by microdilution method; assay type: functional, organism-based; method in brief: as §2
[19] = Antifungal activity against Verticillium cinnabarinum at 800 ug/ml incubated for 48 hrs by microdilution method; assay type: functional; method in brief: as §2
Fusarium verticillioides [20] = assay: Antifungal activity against Fusarium moniliforme at 800 ug/ml incubated for 48 hrs by microdilution method; assay type: functional, organism-based; method in brief: as §2

| Structure (SMILES) | growth inhibition (GI) (HL-60 [1]) | growth inhibition (GI) (SMMC-7721 [2]) | growth inhibition (GI) (A549 [3]) | MIC (Pyricularia oryzae [4]) [µg/mL] | growth inhibition (GI) (MCF7 [5]) | MIC (Fusarium verticillioides [6]) [µg/mL] | MIC (Fusarium oxysporum [7]) [µg/mL] | MIC [8] [µg/mL] | growth inhibition (GI) (SW480 [9]) | MIC [10] [µg/mL] | IC50 (HL-60 [11]) [µM] | IC50 (A549 [12]) [µM] | IC50 (SW480 [13]) [µM] | IC50 (SMMC-7721 [14]) [µM] | IC50 (MCF7 [15]) [µM] | Activity [16] | Activity (Pyricularia oryzae [17]) | Activity (Fusarium oxysporum [18]) | Activity [19] | Activity (Fusarium verticillioides [20]) |
| --- | --- | --- | --- | --- | --- | --- | --- | --- | --- | --- | --- | --- | --- | --- | --- | --- | --- | --- | --- | --- |
| C/C1=C/C=C\C=C\[C@H](C)[C@@H](O)CC(=O)/C(C)=C/C[C@H](O)/C=C/[C@H](C)[C@H](O)[C@@H](C)/C=C(\C)C(=O)c2c(O)c(C)cc3c2C(=O)C(N)=C(NC1=O)C3=O [NAPHTHOMYCIN L] | inactive | inactive | inactive | 600 (≈ 856 µM) | inactive | 300 (≈ 428 µM) | 600 (≈ 856 µM) | 600 (≈ 856 µM) | inactive | 600 (≈ 856 µM) |  |  |  |  |  |  |  |  |  |  |
| C/C1=C/C=C\C=C\[C@H](C)[C@@H](O)CC(=O)/C(C)=C/C[C@H](O)/C=C/[C@H](C)[C@H](O)[C@@H](C)/C=C(\C)C(=O)c2c(O)c(C)cc3c2C(=O)C(Cl)=C(NC1=O)C3=O [NAPHTHOMYCIN A] |  |  |  | 400 (≈ 555 µM) |  | 100 (≈ 139 µM) | 400 (≈ 555 µM) | 400 (≈ 555 µM) |  | 400 (≈ 555 µM) | 25.6 | 15.9 | 11.7 | 16.6 | 11.7 |  |  |  |  |  |
| C/C1=C/C=C\C=C\[C@H](C)[C@@H](O)CC(=O)/C(C)=C/C[C@H](O)/C=C/[C@H](C)[C@H](O)[C@@H](C)/C=C(\C)C(=O)c2c(O)c(C)cc3c2C(=O)C(NCCSC2=C4NC(=O)\C(C)=C/C=C\C=C\[C@H](C)[C@@H](O)CC(=O)/C(C)=C/C[C@H](O)/C=C/[C@H](C)[C@H](O)[C@@H](C)/C=C(\C)C(=O)c5c(O)c(C)cc(c5C2=O)C4=O)=C(NC1=O)C3=O | inactive | inactive | inactive |  | inactive |  |  |  | inactive |  |  |  |  |  |  | inactive | inactive | inactive | inactive | inactive |
| C/C1=C/C=C\C=C\[C@H](C)[C@@H](O)CC(=O)/C(C)=C/C[C@H](O)/C=C/[C@H](C)[C@H](O)[C@@H](C)/C=C(\C)C(=O)c2c(O)c(C)cc3c2C(=O)C(SCC(=O)O)=C(NC1=O)C3=O | inactive | inactive | inactive |  | inactive |  |  |  | inactive |  |  |  |  |  |  | inactive | inactive | inactive | inactive | inactive |
| C/C1=C/C=C\C=C\[C@H](C)[C@@H](O)CC(=O)/C(C)=C/C[C@H](O)/C=C/[C@H](C)[C@H](O)[C@@H](C)/C=C(\C)C(=O)c2c(O)c(C)cc3c2C(=O)C=C(NC1=O)C3=O | inactive | inactive | inactive |  | inactive |  |  |  | inactive |  |  |  |  |  |  | inactive | inactive | inactive | inactive | inactive |
| C/C1=C/C=C\C=C\[C@H](C)[C@@H](O)CC(=O)/C(C)=C/C[C@H](O)/C=C/[C@H](C)[C@H](O)[C@@H](C)/C=C(\C)C(=O)c2c(O)c(C)cc3c2C(=O)C(O)=C(NC1=O)C3=O | inactive | inactive | inactive |  | inactive |  |  |  | inactive |  |  |  |  |  |  | inactive | inactive | inactive | inactive | inactive |
